Tests used:
[1] = system: FXN mRNA in GM15850 cells; assay: Co-treatment of SynGRs with BET-binding ligands, FXN mRNA in GM15850 cells; type: cell-based, human; conditions: SynGR1 1 h, then ligand 0.5 μM for 23 h
How it was run: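 Patient-derived GM15850 lymphoblasts in RPMI with 15% FBS; compounds dissolved in DMSO. Test compound (1 mM stock, increasing concentrations) added for 1 h, then pan-BET, BD1- or BD2-selective BET ligand at 0.5 μM for 23 h. RNA purified with DNase treatment; cDNA from 400 ng RNA; SYBR qPCR on 100 ng cDNA with FXN and TBP primers; normalised to 0.1% DMSO control.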

[2] = system: FXN expression in patient-derived cells; conditions: wide array of patient-derived cells; cited from earlier work

With `COCc1nc2cnc3cc(-c4c(C)noc4C)c(OC[C@H]4CCNC4)cc3c2n1[C@H](C)c1ccccc1` [GSK778] the “effect of co-treatment with BET ligand on FXN expression activity of SynGR1” value [1] was “further stimulated the activity”.
For `Cc1sc2c(c1C)C(c1ccc(Cl)cc1)=N[C@@H](CC(=O)NCCOCCOCCOCCOCCOCCOCCC(=O)NCCCN(C)CCCNC(=O)CCNC(=O)c1nc(NC(=O)CCNC(=O)c3cc(NC(=O)c4nc(NC(=O)CCNC(=O)c5cc(NC(=O)c6nccn6C)cn5C)cn4C)cn3C)cn1C)c1nnc(C)n1-2` [SynGR1], the FXN protein levels [2] is given as “restoring FXN protein levels”.

Source: PMC12011195 (ACS chemical biology, 2024)
